Experimental data reported in ChEMBL document CHEMBL4680268, “Pharmacomodulations of the benzoyl-thiosemicarbazide scaffold reveal antimicrobial agents targeting d-alanyl-d-alanine ligase in bacterio” (Eur J Med Chem, 2020).
Converted amounts (≈) assume the structure as drawn. The source made the active and inactive calls. No cut-off for these calls is given here.

Columns and labels:
Staphylococcus aureus [1] = test: Antibacterial activity against hospital-acquired methicillin/ciprofloxacin and moxifloxacin resistant Staphylococcus aureus SA481 assessed as reduction in bacterial growth incubated for 18 to 24 hrs by broth microdilution method; assay type: functional; details: time 18-24 hrs
In short: (§1)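 Broth microdilution in cation-adjusted Mueller-Hinton broth per CLSI; inoculum 10⁶ bacteria/mL. Two-fold serial dilutions, compound in broth with 5% DMSO mixed 1:1 with bacterial suspension, giving 2.5% DMSO final. Top concentration 0.1, 0.4 or 0.8 mM depending on solubility. Incubated 18–24 h at 37 °C. MIC = lowest concentration preventing visible growth.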

Enterococcus faecalis [2] = test: Antibacterial activity against Enterococcus faecalis ATCC 29212 assessed as reduction in bacterial growth incubated for 18 to 24 hrs by broth microdilution method; assay type: functional; details: time 18-24 hrs
Staphylococcus aureus [3] = test: Antibacterial activity against Staphylococcus aureus ATCC 25923 assessed as reduction in bacterial growth incubated for 18 to 24 hrs by broth microdilution method; assay type: functional; details: time 18-24 hrs
Enterococcus faecalis [4] = test: Inhibition of recombinant Enterococcus faecalis C-terminal His6-tagged DdlB expressed in Escherichia coli LMG194 assessed as residual activity using D-Ala as substrate at 100 uM preincubated with enzyme for 30 mins followed by substrate addition and measured after 20 mins by malachite green based colorimetric analysis relative to control; details: time 50.0 min
In short: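 Purified E. faecalis His-tagged DdlB (20 mg/L) preincubated 30 min at 30 °C with 100 µM compound and 500 µM ATP in 20 mM Tris-HCl pH 7.4, 10 mM MgCl₂, 10 mM KCl, 10% DMSO; 1 mM D-Ala added, 20 min at 30 °C. Phosphate detected with malachite green reagent, A650 after 25 min dark; residual activity versus no-inhibitor control, triplicate.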

Pseudomonas aeruginosa = test: Antibacterial activity against Pseudomonas aeruginosa PAO1 assessed as reduction in bacterial growth incubated for 18 to 24 hrs by broth microdilution method; assay type: functional, organism-based; details: time 18-24 hrs
In short: (§2)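 Microdilution in cation-adjusted Mueller-Hinton broth per CLSI; two-fold compound series in CAMHB with 5% DMSO mixed 1:1 with bacterial suspension, giving 10⁶ bacteria/mL inoculum and 2.5% DMSO final. Top concentrations 0.1, 0.4 or 0.8 mM depending on solubility. Incubated 18–24 h at 37 °C; MIC read as lowest concentration preventing visible growth.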

Klebsiella pneumoniae = test: Antibacterial activity against Klebsiella pneumoniae ATCC700603 assessed as reduction in bacterial growth incubated for 18 to 24 hrs by broth microdilution method; assay type: functional, organism-based; details: 700603, time 18-24 hrs; in short: as §2
Escherichia coli = test: Antibacterial activity against Escherichia coli ATCC 25922 assessed as reduction in bacterial growth incubated for 18 to 24 hrs by broth microdilution method; assay type: functional, organism-based; details: time 18-24 hrs; in short: as §2
[5] = Inhibition of recombinant Enterococcus faecalis C-terminal His6-tagged DdlB expressed in Escherichia coli LMG194 using D-Ala as substrate preincubated with enzyme for 30 mins followed by substrate addition and measured after 20 mins by malachite green based colorimetric analysis
In short: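 DdlB (20 mg/L) malachite green phosphate assay: enzyme, inhibitor and 500 µM ATP preincubated 30 min at 30 °C in Tris-HCl pH 7.4 buffer with MgCl₂, KCl and 10% DMSO, then 1 mM D-Ala for 20 min; A650 read. IC₅₀ from 11 concentrations, also run with 0.01% Triton X-100; mean ± SD of triplicates, n ≥ 2; EC₅₀ given where maximal inhibition stayed below 50%.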

Staphylococcus aureus [6] = test: Antibacterial activity against hospital-acquired vancomycin resistant Staphylococcus aureus VRS-1 assessed as reduction in bacterial growth incubated for 18 to 24 hrs by broth microdilution method; assay type: functional; details: time 18-24 hrs; in short: as §1
Staphylococcus aureus [7] = test: Antibacterial activity against community-acquired methicillin and erythromycin resistant Staphylococcus aureus SA325 assessed as reduction in bacterial growth incubated for 18 to 24 hrs by broth microdilution method; assay type: functional; details: time 18-24 hrs; in short: as §1
Enterococcus faecalis [8] = test: Antibacterial activity against vancomycin resistant Enterococcus faecalis BM4575 harboring VanE genotype, constitutive expression of Ddl and VanE D-Ala-D-Ser ligase assessed as reduction in bacterial growth incubated for 18 to 24 hrs by broth microdilution method; assay type: functional; details: time 18-24 hrs; in short: as §1
Staphylococcus aureus [9] = test: Antibacterial activity against methicillin and linezolid resistant Staphylococcus aureus NRS119 assessed as reduction in bacterial growth incubated for 18 to 24 hrs by broth microdilution method; assay type: functional; details: time 18-24 hrs; in short: as §1
Enterococcus faecalis [10] = test: Antibacterial activity against vancomycin resistant Enterococcus faecalis BM4390 harboring VanB mutant with inactive Ddl and constitutive expression of D-Ala-D-Lac assessed as reduction in bacterial growth incubated for 18 to 24 hrs by broth microdilution method; assay type: functional; details: time 18-24 hrs; in short: as §1
Staphylococcus aureus [11] = test: Antibacterial activity against methicillin resistant and vancomycin intermediate resistant Staphylococcus aureus MU50 assessed as reduction in bacterial growth incubated for 18 to 24 hrs by broth microdilution method; assay type: functional; details: time 18-24 hrs; in short: as §1
Enterococcus faecalis [12] = test: Antibacterial activity against vancomycin resistant Enterococcus faecalis JH2-2::C1 harboring constitutive expression of Ddl and vanB ligase assessed as reduction in bacterial growth incubated for 18 to 24 hrs by broth microdilution method; assay type: functional; details: time 18-24 hrs; in short: as §1

| Compound | MIC (Staphylococcus aureus [1]) [µM] | MIC (Enterococcus faecalis [2]) [µM] | MIC (Staphylococcus aureus [3]) [µM] | Activity (Enterococcus faecalis [4]) [%] | Activity (Pseudomonas aeruginosa) | Activity (Klebsiella pneumoniae) | Activity (Escherichia coli) | IC50 [5] [nM] | MIC (Staphylococcus aureus [6]) [µM] | MIC (Staphylococcus aureus [7]) [µM] | MIC (Enterococcus faecalis [8]) [µM] | MIC (Staphylococcus aureus [9]) [µM] | MIC (Enterococcus faecalis [10]) [µM] | MIC (Staphylococcus aureus [11]) [µM] | MIC (Enterococcus faecalis [12]) [µM] |
| --- | --- | --- | --- | --- | --- | --- | --- | --- | --- | --- | --- | --- | --- | --- | --- |
| O=C(O)c1cn(C2CC2)c2cc(N3CCNCC3)c(F)cc2c1=O [CIPROFLOXACIN] | 770 (≈ 255 µg/mL) | – | – | – | – | – | – | – | – | – | – | – | – | – | – |
| S=c1[nH]nc(-c2ccccc2)n1-c1ccc(Cl)c(Cl)c1 | – | > 100 | > 100 | > 100 | – | – | – | – | – | – | – | – | – | – | – |
| Oc1ccccc1/N=C(/S)Nc1ccccc1 | – | > 800 | > 800 | > 100 | – | – | – | – | – | – | – | – | – | – | – |
| O=C(NNC(=S)Nc1ccc(F)c(F)c1)c1ccccc1O | – | 400 (≈ 129 µg/mL) | 400 (≈ 129 µg/mL) | > 50 | inactive | inactive | inactive | 920 | – | – | – | – | – | – | – |
| Oc1ccccc1/C=N/NC(=S)Nc1ccccc1 | – | > 400 | > 400 | > 50 | – | – | – | 2600 | – | – | – | – | – | – | – |
| O=C(NC(=S)NNC(=O)c1ccccc1O)c1ccccc1 | 100 (≈ 31.5 µg/mL) | 100 (≈ 31.5 µg/mL) | 100 (≈ 31.5 µg/mL) | > 50 | inactive | inactive | inactive | 810 | 100 (≈ 31.5 µg/mL) | 100 (≈ 31.5 µg/mL) | > 100 | > 100 | > 100 | > 100 | > 100 |
| COc1ccccc1-c1n[nH]c(=S)n1-c1ccc(Cl)c(Cl)c1 | – | > 400 | > 400 | > 100 | – | – | – | – | – | – | – | – | – | – | – |
| O=C(NC(=S)NNC(=O)c1ccccc1O)c1ccc(Cl)c(Cl)c1 | 25 (≈ 9.61 µg/mL) | 50 (≈ 19.2 µg/mL) | 25 (≈ 9.61 µg/mL) | > 50 | inactive | inactive | inactive | 1150 | 100 (≈ 38.4 µg/mL) | 50 (≈ 19.2 µg/mL) | 50 (≈ 19.2 µg/mL) | 25 (≈ 9.61 µg/mL) | 25 (≈ 9.61 µg/mL) | 25 (≈ 9.61 µg/mL) | 12.5 (≈ 4.8 µg/mL) |
| COc1ccc(O)c(C(=O)NNC(=S)Nc2ccccc2)c1 | – | > 100 | > 100 | – | – | – | – | 630 | – | – | – | – | – | – | – |
| Oc1ccccc1-c1n[nH]c(=S)n1-c1ccc(F)c(F)c1 | – | > 400 | > 400 | > 100 | – | – | – | – | – | – | – | – | – | – | – |
| Sc1nnc(-c2ccccc2)n1-c1ccccc1 | – | > 400 | > 400 | > 100 | – | – | – | – | – | – | – | – | – | – | – |
| Clc1ccc(Nc2nnc(-c3ccccc3)s2)cc1Cl | – | > 100 | > 100 | > 100 | – | – | – | – | – | – | – | – | – | – | – |
| O=C(NNC(=S)Nc1ccccc1)c1ccccc1O | 800 (≈ 230 µg/mL) | > 800 | 800 (≈ 230 µg/mL) | – | inactive | inactive | inactive | 740 | 800 (≈ 230 µg/mL) | 800 (≈ 230 µg/mL) | > 800 | > 800 | > 800 | 800 (≈ 230 µg/mL) | > 800 |
| Oc1ccccc1-c1n[nH]c(=S)n1-c1ccc(F)cc1 | – | > 800 | > 800 | – | – | – | – | 60000 | – | – | – | – | – | – | – |
| Nc1ccccc1C(=O)NNC(=S)Nc1ccccc1 | – | > 400 | > 400 | > 100 | – | – | – | – | – | – | – | – | – | – | – |
